# Test results from ChEMBL document CHEMBL1149606, “Synthesis, 3D-QSAR, and docking studies of 1-phenyl-1H-1,2,3-triazoles as selective antagonists for beta3 over alpha1beta2gamma2 GABA receptors” (Bioorg Med Chem, 2007).
# Experiments:
# [1] = species on record: Homo sapiens; test: Selectivity for human GABA-beta-3 receptor over human GABA alpha-1-beta-2-gamma-2 receptor
# In short: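 Selectivity from [³H]EBOB competition binding run separately on each receptor. β3 assay: membranes (50 µg protein) from hygromycin-selected Drosophila S2 cells stably expressing human β3, copper sulfate-induced 24 h before harvest; 0.5 nM [³H]EBOB, 10 mM Na phosphate/300 mM NaCl pH 7.5, 22 °C, 70 min. α1β2γ2 assay: membranes (150 µg) from stable HEK-293 cells; 1 nM [³H]EBOB, 50 mM Na phosphate/200 mM NaCl pH 7.4, 25 °C, 90 min. Both assays: GF/B filtration, scintillation counting, nonspecific binding with 5 µM EBOB, ≥3 repeats, probit IC50, then Cheng–Prusoff Ki (Kd 5.0 and 10.7 nM).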
# [2] = target: GABA A receptor alpha-1/beta-2/gamma-2 (Homo sapiens); test: Displacement of [3H]EBOB from human recombinant GABA alpha-1-beta-2-gamma-2 receptor expressed in HEK293 cells
# [3] = target: T1, Gamma-aminobutyric acid receptor subunit beta-3 (Homo sapiens, UniProt P28472); test: Displacement of [3H]EBOB from human recombinant GABAbeta3 receptor expressed in HEK293 cells; assay type: cell-based
# T1 sequence (P28472 whole entry): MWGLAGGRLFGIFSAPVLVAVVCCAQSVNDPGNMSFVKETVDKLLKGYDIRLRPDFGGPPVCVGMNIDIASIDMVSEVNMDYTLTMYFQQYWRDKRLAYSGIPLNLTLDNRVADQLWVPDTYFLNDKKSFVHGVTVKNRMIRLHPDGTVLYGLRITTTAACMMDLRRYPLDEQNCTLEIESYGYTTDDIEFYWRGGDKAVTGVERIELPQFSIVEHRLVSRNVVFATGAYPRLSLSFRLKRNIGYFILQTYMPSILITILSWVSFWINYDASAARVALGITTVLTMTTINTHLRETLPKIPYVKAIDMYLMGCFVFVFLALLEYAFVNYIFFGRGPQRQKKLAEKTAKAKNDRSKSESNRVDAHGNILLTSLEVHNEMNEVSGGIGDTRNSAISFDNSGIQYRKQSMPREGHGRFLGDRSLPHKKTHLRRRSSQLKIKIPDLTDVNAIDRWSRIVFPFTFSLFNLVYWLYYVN
# [4] = system: Musca domestica; test: Insecticidal activity against house fly WHO/SRS assessed as mortality after 24 hrs; assay type: functional
# In short: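 Adult female houseflies, 3–5 days post-emergence, pretreated with piperonyl butoxide (10 µg in 1 µL acetone) 1 h before topical thoracic dosing of compound in 1 µL acetone at several doses; 30 flies per dose, kept at 25 °C with sugar and water. Mortality read at 24 h, three repeats; LD50 by probit on mean mortality.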
Structure (SMILES),Ratio Ki [1],Ki [2] [nM],Ki [3] [nM],LD50 [4] [pmol]
CCCCc1cn(-c2ccc(Br)cc2)nn1,> 2.87,> 9150,–,–
CCCc1cnnn1-c1c(Cl)cc(C(F)(F)F)cc1Cl,> 12.1,> 9150,–,–
CCCc1nnn(-c2c(Cl)cc(C(F)(F)F)cc2Cl)c1CCl,403,266,0.659,5.17
CCCc1c(CO)nnn1-c1c(Cl)cc(C(F)(F)F)cc1Cl,> 2.65,> 9150,3450,–
CCCCc1cn(-c2c(Cl)cc(Br)cc2Cl)nn1,> 293,> 9150,–,–
CCCc1c(CCl)nnn1-c1c(Cl)cc(C(F)(F)F)cc1Cl,> 137,> 9150,66.7,–
FC(F)(F)c1cc(Cl)c(-n2cc(C3CCCCC3)nn2)c(Cl)c1,127,1500,–,–
CCCc1nnn(-c2c(Br)cc(C(F)(F)F)cc2Br)c1C,> 673,> 9150,13.6,–
CCCCCCc1cnnn1-c1c(Cl)cc(C(F)(F)F)cc1Cl,> 10.6,> 9150,–,–
CCc1nnn(-c2c(Cl)cc(C(F)(F)F)cc2Cl)c1CC,–,–,4.27,–
CCCCc1cn(-c2c(Cl)cc(C(F)(F)F)cc2Cl)nn1,362,1010,–,–
CCCc1nnn(-c2c(Cl)cc(C(F)(F)F)cc2Cl)c1C,166,322,1.94,–
CCCc1c(C)nnn1-c1c(Cl)cc(C(F)(F)F)cc1Cl,> 17,> 9150,539,–
CCCc1cn(-c2c(Cl)cc(C(F)(F)F)cc2Cl)nn1,220,470,–,–
FC(F)(F)c1cc(Cl)c(-n2cc(-c3ccccc3)nn2)c(Cl)c1,> 71.5,> 9150,–,–
CCCc1c(CC)nnn1-c1c(Cl)cc(C(F)(F)F)cc1Cl,> 194,> 9150,47.2,–
CCCc1nnn(-c2c(Cl)cc(C(F)(F)F)cc2Cl)c1CCC,> 71.5,> 9150,128,–
CCCc1nnn(-c2c(Cl)cc(C(F)(F)F)cc2Cl)c1CC,> 1130,> 9150,8.07,–
CC(C)(C)c1cn(-c2c(Cl)cc(C(F)(F)F)cc2Cl)nn1,470,390,–,1.86

Structure (SMILES),Ratio Ki [1],Ki [2] [nM],Ki [3] [nM],LD50 [4] [pmol]
FC(F)(F)c1cc(Cl)c(-n2nncc2-c2ccccc2)c(Cl)c1,> 19.3,> 9150,–,–
CCCCc1cnnn1-c1c(Cl)cc(Br)cc1Cl,> 11.7,> 9150,–,–
C#Cc1cc(Cl)c(-n2cc(CCCC)nn2)c(Cl)c1,> 264,> 9150,–,–
CCCCc1cnnn1-c1c(Cl)cc(Cl)cc1Cl,> 2.24,> 9150,–,–
CCc1nnn(-c2c(Cl)cc(C(F)(F)F)cc2Cl)c1C,150,1060,7.08,–
CCCCc1cn(-c2c(Cl)cc(Cl)cc2Cl)nn1,> 111,> 9150,–,–
CCCCc1cn(-c2c(Cl)cccc2Cl)nn1,> 2.6,> 9150,–,–
CCCc1nnn(-c2c(Cl)cc(C(F)(F)F)cc2Cl)c1CO,153,387,2.53,–
CCCCCc1cn(-c2c(Cl)cc(C(F)(F)F)cc2Cl)nn1,50,1390,–,–
CCCCc1cnnn1-c1c(Cl)cccc1Cl,> 4.46,> 9150,–,–
FC(F)(F)c1cc(Cl)c(-n2cc(CCCCl)nn2)c(Cl)c1,378,616,–,–
CCCCc1cnnn1-c1ccc(C(F)(F)F)cc1,> 1.73,> 9150,–,–
CCc1c(C)nnn1-c1c(Cl)cc(C(F)(F)F)cc1Cl,–,–,70.1,–
CCCCc1cnnn1-c1ccc(Br)cc1,> 3.35,> 9150,–,–
CCCCCc1cnnn1-c1c(Cl)cc(C(F)(F)F)cc1Cl,> 6.58,> 9150,–,–
Nc1c(-c2ccccc2)nnn1-c1c(Cl)cc(C(F)(F)F)cc1Cl,57.1,1160,–,–
C#Cc1ccc(-n2nncc2CCCC)cc1,> 1.21,> 9150,–,–
CCCCCCc1cn(-c2c(Cl)cc(C(F)(F)F)cc2Cl)nn1,5.05,1980,–,–
